Data: publication PMC8915191 (Clinical cancer research : an official journal of the …, 2019)
Where “and” joins values, the source holds several entries; their conditions need not be identical. Equal entries are not always repeated.

Legend:
[1] = test system: patients with advanced RCC; conditions: human, in vivo, po, 5 weeks
[2] = HCQ population pharmacokinetics, whole blood concentrations by HPLC-MS/MS; type: in vivo, human
In short: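 HCQ 400 or 600 mg twice daily was given with everolimus, with a draw at each visit plus intensive sampling in a few patients (pre-dose, 15 min, 30 min, 1, 2, 3, 4, 6 h). Heparinized whole blood was stored at −70 °C and spiked with d4-HCQ internal standard. It was acetonitrile/methanol-precipitated and run on LC-MS/MS (positive ESI, MRM 337.275→248.152) in duplicate. The curve was 1–7500 ng/mL (LLOQ 1.0 ng/mL). A 2-compartment first-order-absorption model was fitted.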

[3] = no reference given; cited from earlier work
[4] = test system: peripheral blood mononuclear cells; experiment: Autophagic vesicles in serial PBMC by quantitative electron microscopy; type: in vivo, human; conditions: after one week of everolimus alone; 11 patients
In short: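 Cancer patients took everolimus 10 mg alone for one week, then HCQ 400 or 600 mg twice daily was added. Serial PBMC were collected before treatment, after one cycle and after two cycles (one week of everolimus alone; one month combined) in a limited number of patients (3 at 400 mg, 8 at 600 mg). PBMC were fixed for quantitative EM of autophagic vesicles.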

[5] = test system: advanced clear cell renal carcinoma (ccRCC); conditions: cited from earlier work
mTOR = conditions: cited from earlier work
[6] = 2-compartment population PK model, 27 patients, oral HCQ
[7] = 1000 bootstrap runs, population PK model

CCN(CCO)CCCC(C)Nc1ccnc2cc(Cl)ccc12 (stereo not drawn) [HCQ, Hydroxychloroquine]
Recommended phase II dose (RP2D) of HCQ [1]: 600 mg | Cl/F, apparent oral clearance, Model estimate [2, 6]: 7.98 L/h | Q, intercompartmental clearance, Model estimate [2, 6]: 14.98 L/h | V2/F, apparent peripheral volume of distribution, Model estimate [2, 6]: 3604.83 L | Ka, absorption rate constant, Model estimate ([2]; 2-compartment population PK model, 163 blood samples from 27 patients, oral HCQ): 0.93 h | Cl/F, apparent oral clearance, Bootstrap Estimate [2, 7]: 8.00 L/h | Ka, absorption rate constant, Bootstrap Estimate [2, 7]: 1.00 h | Q, intercompartmental clearance, Bootstrap Estimate [2, 7]: 15.02 L/h | V2/F, apparent peripheral volume of distribution, Bootstrap Estimate [2, 7]: 3598.91 L | Vd/F ([2]; human, whole blood, po): 600 L | Plasma protein binding [3]: not extensively bound to plasma proteins

CO[C@H]1C[C@@H]2CC[C@@H](C)[C@@](O)(O2)C(=O)C(=O)N2CCCC[C@H]2C(=O)O[C@H]([C@H](C)C[C@@H]2CC[C@@H](OCCO)[C@H](OC)C2)CC(=O)[C@H](C)/C=C(\C)[C@@H](O)[C@@H](OC)C(=O)[C@H](C)C[C@H](C)/C=C/C=C/C=C/1C [everolimus, Everolimus]
Drug-induced change in autophagic vesicles in PBMC [4]: no significant drug-induced changes | Hazard ratio for PFS, everolimus versus placebo ([5]; 95% CI 0.22–0.40, p<0·0001): 0.30 | Median PFS, everolimus alone, CHECKMATE 025 [5]: 4.6 months | Median PFS, everolimus alone, METEOR [5]: 3.8 months | Response rate, everolimus single agent [5]: 1% | Median PFS, everolimus alone, RECORD-1 ([5]; everolimus 10 mg daily after TKI progression): 4.01 months and 4 months

CO[C@H]1C[C@@H]2CC[C@@H](C)[C@@](O)(O2)C(=O)C(=O)N2CCCC[C@H]2C(=O)O[C@H]([C@H](C)C[C@@H]2CC[C@@H](OC(=O)C(C)(CO)CO)[C@H](OC)C2)CC(=O)[C@H](C)/C=C(\C)[C@@H](O)[C@@H](OC)C(=O)[C@H](C)C[C@H](C)/C=C/C=C/C=C/1C [temsirolimus]
mTOR inhibition in PBMC (mTOR): sustained mTOR inhibition
